Yeast superoxide: caloric restriction mimetics inhibiting age-related superoxide in yeast; actives 0.18% (n = 330,000); superoxide response (% of plate mean), % at 10 µM; S. cerevisiae aged cells, superoxide DHE fluorescence; stronger effect = lower value; AID 2690;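 active = superoxide response under a set limit, about three screen SD below normal, cut at about 65% in these data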;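 also: yeast aged for seven days with compound at 30 °C before DHE staining; 100% = average MFI of all compound-treated wells on the plate with controls excluded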
HIF act: HIF pathway transcriptional activation | U2OS HRE-luciferase reporter, luminescence; normalized: DMSO 0%, desferrioxamine 100% | activation, % at 7.5 µM (by protocol) | actives 0.32% (n = 300,000) | AID 1910;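 active = mean activation of at least 10% of the iron chelator positive control signal, with at least half of replicates also reaching 10%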
CendR NRP1 mod: alters CendR peptide binding to human NRP-1. O14786. FAM-RPARPAR peptide binding to NRP-1, fluorescence polarization. inhibition, % at 25 µM. actives 0.85% (n = 360,000). AID 602438;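 active = inhibition or corrected inhibition above about 18%, plus a signal ratio from 0.5 to 1.5, limit read from the data, passing the limit was not always enough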
T cruzi inh: T. cruzi replication inhibition. inhibition, % (no concentration beside the values). T. cruzi beta-gal in NIH3T3, luminescence, 90 h. actives 1.4% (n = 300,000);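 active = mean inhibition across valid replicates above about 55%, limit read from the data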;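 also: signal also drops with host cell toxicity which is not excluded here; 0% = plate median of DMSO wells and 100% = zero luminescence signal; higher percent means less beta-gal luminescence so fewer parasites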
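Assay system: NIH/3T3 fibroblasts plus reporter T. cruzi. Amount: NIH/3T3 cells, 5,000 per well. Buffer or medium: DMEM, 2% fetal bovine serum. Doses: compound pinned at 50 nL/well, DMSO. Schedule: ≥90 h infection period, 3 h prior cell attachment. Signal: luminescent β-galactosidase signal after 60 min lysis. Read-out: parasite load inhibition, %.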
AI-2 QS mod: modulates the Vibrio harveyi AI-2 quorum sensing system | Vibrio harveyi JMH597 AI-2 luminescence/OD600 ratio, 9 h; stronger effect = lower value; strain lacks LuxN and CqsS sensors; 0 = neutral-control median | activity change, % at 7.5 µM | actives 0.4% (n = 300,000) | AID 2094; in the data active = activity change below about -75%, passing the limit was not always enough;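 also: luminescence divided by OD600 gain over 9 h not by final OD600 alone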
V-ATPase pH: regulators of yeast V-ATPase proton transport | AID 504577 | S. cerevisiae, pHLuorin cytosolic pH fluorescence | response, % at 10 µM | actives 0.37% (n = 350,000); in the data active = response mostly above about 7.3%, no sharp cut-off; inactive = mostly below about 5.4%; also: actives read high
* hit, by the source's call. In the library only some 3% were active in any assay of this set; here they are far more common.

Cc1cc2nccc(-c3cccnc3)n2n1 was read as Yeast superoxide 109.0, HIF act -0.3, CendR NRP1 mod 1.7, T cruzi inh 9.1, AI-2 QS mod 13.8 and V-ATPase pH -0.4.
Screening Fc1cnc(N2CCOCC2)nc1N1CCc2ccccc21 returned Yeast superoxide 109.8, HIF act 0.6, CendR NRP1 mod 11.0, T cruzi inh 28.1, AI-2 QS mod 9.9 and V-ATPase pH -1.4.
Screening CCOC(=O)[C@H]1[C@H]2COc3ccc(OC)cc3[C@@H]2N2C(=O)CN(Cc3ccco3)C(=O)[C@@]12C returned Yeast superoxide 116.2, CendR NRP1 mod 22.0* and V-ATPase pH -1.2.
`COCCn1c(SCC(=O)Nc2cccc(OC)c2)nnc1-c1ccccc1` gave Yeast superoxide 86.0, HIF act -0.2, CendR NRP1 mod 2.2, T cruzi inh 1.4, AI-2 QS mod 9.8 and V-ATPase pH 0.3.
Screening O=C(NCc1cc(C(F)(F)F)cc(C(F)(F)F)c1)C1CC(c2ccccc2F)=NO1 (stereo unspecified) returned HIF act 0.9, CendR NRP1 mod 27.7*, T cruzi inh 3.9, AI-2 QS mod 14.9 and V-ATPase pH -3.9.
`COc1ccc(F)cc1C(=O)C1CCCN(Cc2cnc(N3CCCC3)s2)C1` (stereo unspecified) gave Yeast superoxide 113.6, HIF act -0.4, CendR NRP1 mod 8.9, T cruzi inh 56.6*, AI-2 QS mod -0.3 and V-ATPase pH 6.4.
`CCn1c(SCC(=O)N2CCCc3ccccc32)nc2c(c1=O)SC(C)C2` (stereo unspecified) gave Yeast superoxide 95.1, CendR NRP1 mod 0.8 and V-ATPase pH 15.9*.
For CC(Cc1ccccn1)NC(=O)c1ccc(OC2CCN(Cc3ccccn3)CC2)cc1 (stereo unspecified) the results were Yeast superoxide 112.6, HIF act 0.0, CendR NRP1 mod 6.3, T cruzi inh -6.7, AI-2 QS mod 6.1 and V-ATPase pH -0.8.
For COc1ccc2ccccc2c1/C=N\NC(=O)c1cccnc1 the results were Yeast superoxide 100.8, HIF act 0.1, CendR NRP1 mod 1.3, T cruzi inh -5.4, AI-2 QS mod 18.7 and V-ATPase pH 0.9.
For O=C(NCc1ccc2c(c1)OCO2)c1ccc(N2CCCCCC2)c([N+](=O)[O-])c1 the results were Yeast superoxide 92.8, HIF act -0.2, CendR NRP1 mod -4.6, T cruzi inh 59.0*, AI-2 QS mod 16.9 and V-ATPase pH -1.4.
COCCNC(=O)CCC1CCN(Cc2ccc(-c3ccccc3)cc2)CC1 was read as Yeast superoxide 91.3, HIF act -1.0, CendR NRP1 mod 5.4, T cruzi inh 58.4*, AI-2 QS mod 11.9 and V-ATPase pH 2.8.
Screening Cn1cnnc1SCC(=O)NC1CCCCC1 returned Yeast superoxide 84.8, HIF act 0.3, CendR NRP1 mod 5.8, T cruzi inh -9.6, AI-2 QS mod 11.1 and V-ATPase pH -2.5.
CCCCCN(C(=O)CCC(=O)OCC(=O)NCc1cccc(OC)c1)c1c(N)n(CCCC)c(=O)[nH]c1=O was read as Yeast superoxide 82.8, HIF act 0.5, CendR NRP1 mod 14.0, T cruzi inh -4.3, AI-2 QS mod 14.5 and V-ATPase pH -0.4.
Screening CCOC(=O)c1c(NC(=O)CN2C(=O)NC3(CCC(C)CC3)C2=O)sc(C)c1-c1ccc(C)cc1 (stereo unspecified) returned Yeast superoxide 106.1, HIF act 39.0*, CendR NRP1 mod -4.4, T cruzi inh 6.5, AI-2 QS mod 6.5 and V-ATPase pH -1.2.
`Cc1cccc(C)c1NC(=O)CN(C)C(=O)c1cc([N+](=O)[O-])ccc1N1CCOCC1` gave Yeast superoxide 84.7, HIF act -0.6, CendR NRP1 mod 5.7, T cruzi inh 7.5, AI-2 QS mod 14.3 and V-ATPase pH 0.5.
CCS(=O)(=O)c1ccc(O)c(NC(=O)/C=C/c2ccccc2)c1 was read as Yeast superoxide 111.5, HIF act 0.6, CendR NRP1 mod 6.0, T cruzi inh -3.2, AI-2 QS mod -90.6* and V-ATPase pH 6.0.
Screening CCCCN(C(=O)c1ccc(C)c(S(=O)(=O)N2CCOCC2)c1)c1c(N)n(CC(C)C)c(=O)[nH]c1=O returned Yeast superoxide 96.8, HIF act 0.2, CendR NRP1 mod 4.6, T cruzi inh -2.3, AI-2 QS mod 10.2 and V-ATPase pH 1.5.
Cc1ccc(C)c(NC(=S)N(CCc2nc3cc(C)c(C)cc3[nH]2)Cc2cccnc2)c1 was read as Yeast superoxide 103.3, HIF act -0.2, CendR NRP1 mod -16.4, T cruzi inh 65.6*, AI-2 QS mod 11.6 and V-ATPase pH -1.2.
Screening CC(=O)N(C(C)=O)c1ncnc2c1c(-c1ccc(Cl)cc1)nn2C(C)(C)C returned Yeast superoxide 90.5, HIF act 0.1, CendR NRP1 mod -5.1, T cruzi inh 61.1*, AI-2 QS mod 10.1 and V-ATPase pH 1.0.
Screening O=C(N/N=C\c1c(O)ccc2ccccc12)c1cncc(Br)c1 returned Yeast superoxide 83.0, HIF act 26.4*, CendR NRP1 mod 130.9, T cruzi inh 65.4*, AI-2 QS mod inconclusive and V-ATPase pH 1.2.
`CCOC(=O)c1c(NC(=O)CN2C(=O)NC3(CCCCC3C)C2=O)sc(C)c1CC` (stereo unspecified) gave Yeast superoxide 96.2, HIF act 0.3, CendR NRP1 mod 3.3, T cruzi inh 66.4*, AI-2 QS mod -5.8 and V-ATPase pH -1.3.
`Cc1cccc(CNC(=O)Nc2nnc([C@@H]3C[C@H](O)[C@@H](CO)O3)s2)c1` gave CendR NRP1 mod -4.1.
Screening O=C1NC(Cc2ccccc2)c2nc3cc(F)ccc3c(=O)n2-c2cc(Cl)ccc21 (stereo unspecified) returned Yeast superoxide 101.8.
COc1cc(C(=O)COC(=O)c2ccc([N+](=O)[O-])o2)cc(OC)c1OC was read as Yeast superoxide 142.7, CendR NRP1 mod 21.4* and V-ATPase pH 0.1.
Screening COc1ccc(CCNC(=O)c2cc(-c3ccccc3)c(N3CCOCC3)s2)cc1OC returned Yeast superoxide 114.5, HIF act 0.1, CendR NRP1 mod 5.4, T cruzi inh 43.6, AI-2 QS mod 16.5 and V-ATPase pH 0.1.
For CCc1cc(=O)[nH]c(SCC(=O)NCC2CCCO2)n1 (stereo unspecified) the results were Yeast superoxide 90.1, HIF act 0.4, CendR NRP1 mod 7.1, T cruzi inh -13.9, AI-2 QS mod 39.8 and V-ATPase pH -2.9.
`Cc1ccc2ccc(C(Nc3cccc(C(F)(F)F)c3)c3cccnc3)c(O)c2n1` (stereo unspecified) gave Yeast superoxide 83.5, HIF act 8.2, CendR NRP1 mod -4.0, T cruzi inh 47.9, AI-2 QS mod 16.6 and V-ATPase pH 1.4.
